Data as given in ChEMBL document CHEMBL4706487, “Antitumor agents 7. Synthesis, antiproliferative activity and molecular modeling of new l-lysine-conjugated pyridophenoxazinones as potent DNA-binding ligands and topoisomerase IIα inhibitors” (Eur J Med Chem, 2020).
Activity calls are given as the source filed them. The calls are words filed in the database; no cut-off is given here. Starred links: 1 amine or outer side, 2 acyl side, 3 side chain; linkers in the order of their positions; H or OH if unused. Positions of bridges follow the written chain, without caps; N, C: chain ends. Non-standard residues stand in square brackets, D forms with d. Residues, ends and D or L forms follow the SMILES beside them. Chains are numbered I, II in the order given. Actinocin(1to9) = Cc1c2oc3c(C)ccc(C(=O)[*:2])c3nc-2c(C(=O)[*:1])c(N)c1=O; NMeV = CN[C@H](C(=O)O)C(C)C; Sar = CNCC(=O)O

How the values were obtained:
[1] = system: CCRF-CEM; assay: Antiproliferative activity against human CCRF-CEM cells assessed as cell viability measured after 4 days by MTT assay; format: functional, cell-based; conditions: 96 h
Outline: (§1)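 Leukemia/lymphoma cells (RPMI 1640, 10% FCS) resuspended at 1 × 10⁵ cells/mL with serial drug dilutions and read by MTT after 96 h at 37 °C. Solid-tumor cells (own media, 10% FCS) were seeded at 5 × 10⁴ cells/mL, allowed 16 h to adhere, then dosed and read by MTT 4 days later. IC50 was derived by linear regression of growth as % of untreated controls.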

[2] = system: Calf thymus DNA; assay: Binding affinity to calf thymus DNA assessed as red shift by UV-vis spectroscopy; format: nucleic-acid assay; set-up: unit not given here; conditions: Bos taurus
Outline: (§2)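 ctDNA held at 0.2 mM in phosphate buffer pH 7 and titrated with drug from […]. UV-vis spectra recorded in a 1 cm quartz cuvette. Binding constant was taken by the mole-ratio method from optical density changes at 260 nm, using a double reciprocal plot.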

[3] = system: SK-MEL-28; assay: Antiproliferative activity against human SKMEL-28 cells assessed as cell viability measured after 4 days by MTT assay; format: functional, cell-based; conditions: SK-MEL-28, 96 h; outline: as §1
[4] = system: HT-29; assay: Antiproliferative activity against human HT-29 cells assessed as cell viability measured after 4 days by MTT assay; format: functional, cell-based; conditions: HT-29, 96 h; outline: as §1
[5] = system: MCF7; assay: Antiproliferative activity against human MCF7 cells assessed as cell viability measured after 4 days by MTT assay; format: functional, cell-based; conditions: MCF7, 96 h; outline: as §1
[6] = system: Calf thymus DNA; assay: Binding affinity to calf thymus DNA assessed as lamda max by UV-vis spectroscopy; format: nucleic-acid assay; conditions: Bos taurus; outline: as §2
[7] = system: MT4; assay: Antiproliferative activity against human MT-4 cells assessed as cell viability measured after 4 days by MTT assay; format: functional, cell-based; conditions: MT4, 96 h; outline: as §1
[8] = system: Calf thymus DNA; assay: Binding affinity to calf thymus DNA assessed as isosbestic point by UV-vis spectroscopy; format: nucleic-acid assay; conditions: Bos taurus; outline: as §2
[9] = system: G-361; assay: Antiproliferative activity against human G-361 cells assessed as cell viability measured after 4 days by MTT assay; format: functional, cell-based; conditions: G-361, 96 h; outline: as §1
[10] = system: Calf thymus DNA; assay: Binding affinity to calf thymus DNA assessed as hypochromism by UV-vis spectroscopy; conditions: Bos taurus
[11] = system: CCRF-SB; assay: Antiproliferative activity against human CCRF-SB cells assessed as cell viability measured after 4 days by MTT assay; format: functional, cell-based; conditions: 96 h; outline: as §1
[12] = system: HeLa; assay: Antiproliferative activity against human HeLa cells assessed as cell viability measured after 4 days by MTT assay; format: functional, cell-based; conditions: 96 h
Outline: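 Solid-tumor cells (own media, 10% FCS) were seeded at 5 × 10⁴ cells/mL, allowed 16 h to adhere, then dosed and read by MTT 4 days later. IC50 was derived by linear regression of growth as % of untreated controls.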

[13] = system: ACHN; assay: Antiproliferative activity against human ACHN cells assessed as cell viability measured after 4 days by MTT assay; format: functional, cell-based; conditions: 96 h; outline: as §1
[14] = system: DNA; assay: Binding affinity at Escherichia coli pBR322 DNA assessed as unwinding of supercoiled DNA at 10 uM incubated for 10 mins in presence of human topoisomerase 1 by agarose gel based electrophoresis; format: nucleic-acid assay
Outline: (§3)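 Intercalation assay with relaxed pBR322 (300 ng) and 2 units human Topo I in 50 mM Tris-HCl pH 7.5, 2.5 mM MgCl₂, 0.5 mM DTT and 50 µg/mL BSA, run 10 min at 37 °C. Stopped by phenol/chloroform/isoamyl alcohol extraction. Products run on 1.2% agarose in TAE, 2 V/cm for 15 h, then EtBr-stained. EtBr served as control; three independent experiments.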

[15] = target: DNA topoisomerase 2-alpha (Homo sapiens) (UniProt P11388); assay: Inhibition of human topoisomerase 2alpha mediated pBR322 DNA relaxation at 2 uM by agarose gel electrophoresis relative to control
[16] = target: DNA topoisomerase 2-alpha (Homo sapiens) (UniProt P11388); assay: Poison activity at human topo2alpha assessed as induction of accumulation of topo-2/DNA cleavage complex formation at 1 to 5 uM using […] plasmid incubated for 10 mins by agarose gel electrophoresis; conditions: dose 1-5 µM
Outline: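 Supercoiled pBR322 incubated with purified Topo IIα and drug for 10 min at 30 °C. Stopped with 0.35% SDS plus 0.3 mg/mL proteinase K (final), then 1 h at 56 °C. Products run on 1.2% agarose gels containing EtBr. Linear DNA quantified by gel densitometry; averages of three independent experiments.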

[17] = target: DNA topoisomerase 2-alpha (Homo sapiens) (UniProt P11388); assay: Inhibition of human topoisomerase 2alpha mediated pBR322 DNA relaxation at 1 uM by agarose gel electrophoresis relative to control
[18] = system: DNA; assay: Binding affinity at Escherichia coli pBR322 DNA assessed as unwinding of supercoiled DNA at 0.1 uM incubated for 10 mins in presence of human topoisomerase 1 by agarose gel based electrophoresis; format: nucleic-acid assay; outline: as §3

DNA topoisomerase 2-alpha (Homo sapiens), sequence (P11388 whole entry): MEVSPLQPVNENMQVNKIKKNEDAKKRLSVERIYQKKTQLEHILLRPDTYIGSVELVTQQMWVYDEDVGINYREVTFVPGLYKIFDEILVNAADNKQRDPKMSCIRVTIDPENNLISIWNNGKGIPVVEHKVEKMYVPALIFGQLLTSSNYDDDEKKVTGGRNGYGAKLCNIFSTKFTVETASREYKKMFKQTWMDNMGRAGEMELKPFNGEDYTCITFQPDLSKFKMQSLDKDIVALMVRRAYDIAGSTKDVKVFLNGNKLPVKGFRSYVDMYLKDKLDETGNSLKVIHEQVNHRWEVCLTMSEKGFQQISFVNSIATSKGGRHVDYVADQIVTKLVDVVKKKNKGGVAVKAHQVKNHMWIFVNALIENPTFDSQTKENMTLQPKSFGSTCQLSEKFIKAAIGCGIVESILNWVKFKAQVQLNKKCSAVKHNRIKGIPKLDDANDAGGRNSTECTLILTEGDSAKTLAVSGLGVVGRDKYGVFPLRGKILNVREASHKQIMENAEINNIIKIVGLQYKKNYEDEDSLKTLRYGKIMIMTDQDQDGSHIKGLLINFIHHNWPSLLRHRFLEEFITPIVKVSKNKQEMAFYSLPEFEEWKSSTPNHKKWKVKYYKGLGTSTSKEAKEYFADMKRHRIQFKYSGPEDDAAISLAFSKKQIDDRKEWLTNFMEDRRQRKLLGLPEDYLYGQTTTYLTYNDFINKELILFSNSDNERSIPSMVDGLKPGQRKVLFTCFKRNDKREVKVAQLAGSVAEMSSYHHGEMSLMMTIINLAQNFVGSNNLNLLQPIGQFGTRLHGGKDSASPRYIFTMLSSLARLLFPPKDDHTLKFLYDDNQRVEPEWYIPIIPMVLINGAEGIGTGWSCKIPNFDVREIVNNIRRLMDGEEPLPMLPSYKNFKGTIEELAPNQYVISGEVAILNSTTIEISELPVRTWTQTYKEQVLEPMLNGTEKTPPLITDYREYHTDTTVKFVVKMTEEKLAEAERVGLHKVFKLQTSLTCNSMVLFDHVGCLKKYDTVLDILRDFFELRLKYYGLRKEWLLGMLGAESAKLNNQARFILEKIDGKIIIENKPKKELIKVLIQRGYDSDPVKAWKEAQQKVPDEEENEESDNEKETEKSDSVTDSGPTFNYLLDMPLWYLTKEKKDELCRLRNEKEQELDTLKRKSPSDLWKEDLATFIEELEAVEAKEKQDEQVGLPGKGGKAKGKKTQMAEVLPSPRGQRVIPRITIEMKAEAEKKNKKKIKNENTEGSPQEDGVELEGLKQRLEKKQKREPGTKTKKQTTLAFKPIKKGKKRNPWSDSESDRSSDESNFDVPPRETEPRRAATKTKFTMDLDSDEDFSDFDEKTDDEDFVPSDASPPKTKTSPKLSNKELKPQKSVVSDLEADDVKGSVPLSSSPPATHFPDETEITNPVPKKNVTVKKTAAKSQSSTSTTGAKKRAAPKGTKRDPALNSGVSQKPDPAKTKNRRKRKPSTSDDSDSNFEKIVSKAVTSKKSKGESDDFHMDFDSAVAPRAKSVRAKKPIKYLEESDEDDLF

SMILES | IC50 [1] [nM] | Activity [2] | IC50 [3] [nM] | IC50 [4] [nM] | IC50 [5] [nM] | Activity [6] | IC50 [7] [nM] | Activity [8] [nm] | IC50 [9] [nM] | Activity [10] | IC50 [11] [nM] | IC50 [12] [nM] | IC50 [13] [nM] | Activity [14] | inhibition [15] [%] | Activity [16] | inhibition [17] [%] | Activity [18]
COc1cccc2c1C(=O)c1c(O)c3c(c(O)c1C2=O)C[C@@](O)(C(=O)CO)C[C@@H]3O[C@H]1C[C@H](N)[C@H](O)[C@H](C)O1 [DOXORUBICIN] | 20 |  |  |  |  |  |  |  |  |  |  |  |  |  |  |  |  | 
N[C@@H](CCCCNC(=O)c1ccc2oc3cc(=O)c4cccnc4c-3nc2c1)C(=O)O | 150 | 446 | 100 | 120 | 120 | 441 | 150 | 275 | 30 | 17% | 100 | 150 | 100 |  |  |  |  | 
N[C@@H](CCCCNC(=O)c1ccc2nc3c4ncccc4c(=O)cc-3oc2c1)C(=O)O | 150 | 461 | 80 | 100 | 120 | 459 | 200 | 320 | 90 | 17% | 160 | 100 | 70 |  |  |  |  | 
COc1cc([C@@H]2c3cc4c(cc3[C@@H](O[C@@H]3O[C@@H]5CO[C@@H](C)O[C@H]5[C@H](O)[C@H]3O)[C@H]3COC(=O)[C@H]23)OCO4)cc(OC)c1O [ETOPOSIDE] |  |  | 1100 |  |  |  |  |  | 2300 |  |  | 3000 |  |  |  |  |  | 
NCCCC[C@H](NC(=O)c1ccc2nc3c4ncccc4c(=O)cc-3oc2c1)C(=O)O | 17 | 455 | 60 | 100 | 50 | 451 | 200 | 297 | 50 | 26% | 80 | 50 | 60 |  |  |  |  | 
NCCCC[C@H](NC(=O)c1ccc2oc3cc(=O)c4cccnc4c-3nc2c1)C(=O)O | 160 | 447 | 210 | 200 | 100 | 445 | 200 | 280 | 50 | 19% | 160 | 100 | 80 |  |  |  |  | 
O=c1cc2oc3ccccc3nc-2c2ncccc12 | 90 |  | 400 | 380 | 370 |  | 180 |  | 450 |  | 150 | 150 | 230 |  |  |  |  | 
NCCCC[C@H](NC(=O)c1ccc2oc3cc(=O)c4ncccc4c-3nc2c1)C(=O)O | 100 | 440 | 120 | 80 | 100 | 437 | 90 | 343 | 60 | 30% | 120 | 80 | 100 | Active |  |  |  | 
O=c1cc2oc3ccccc3nc-2c2cccnc12 |  |  |  |  | 230 |  |  |  |  |  |  |  |  |  |  |  |  | 
Cc1c2oc3c(C)ccc(C(=O)N[C@@H]4C(=O)N[C@H](C(C)C)C(=O)N5CCC[C@H]5C(=O)N(C)CC(=O)N(C)[C@@H](C(C)C)C(=O)O[C@@H]4C)c3nc-2c(C(=O)N[C@@H]2C(=O)N[C@H](C(C)C)C(=O)N3CCC[C@H]3C(=O)N(C)CC(=O)N(C)[C@@H](C(C)C)C(=O)O[C@@H]2C)c(N)c1=O [DACTINOMYCIN] (I: T[dV]P[Sar][NMeV] / II: T[dV]P[Sar][NMeV]; ester I:1-I:C, II:1-II:C; linker I:N-II:N via Actinocin(1to9)) |  |  |  |  |  |  |  |  | 6 |  |  |  |  |  |  |  |  | 
N[C@@H](CCCCNC(=O)c1ccc2oc3cc(=O)c4ncccc4c-3nc2c1)C(=O)O | 40 | 440 | 40 | 20 | 60 | 436 | 90 | 310 | 20 | 39% | 80 | 50 | 50 | Active |  |  |  | 
NCCCC[C@H](NC(=O)c1ccc2nc3c4cccnc4c(=O)cc-3oc2c1)C(=O)O | 20 | 447 | 2 | 3 | 7 | 443 | 10 | 395 | 1 | 28 | 20 | 5 | 8 | Active | 100 | Active | 50 | Active
